Data as given in ChEMBL document CHEMBL4715693, “Synthesis and antiviral properties of novel indole-based thiosemicarbazides and 4-thiazolidinones” (Bioorg Med Chem, 2016).
pEC50: −log10 of the molar value. ≈ marks a conversion by molar mass, not a printed value.

What was measured:
Sindbis virus = experiment: Antiviral activity against Sindbis virus infected in African green monkey Vero cells assessed as reduction in virus-induced cytopathic effect incubated for 3 to 6 days by light microscopic analysis; assay type: functional, organism-based
Procedure, shortened: (§1)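 CPE reduction assay: virus and serial compound dilutions added together to subconfluent HeLa (vesicular stomatitis, Coxsackie B4, respiratory syncytial) or Vero (Coxsackie B4, Sindbis, Punta Toro) cultures. Incubated 3–6 days at 37 °C. […] Mean ± SEM of three independent tests.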

Vaccinia virus = experiment: Antiviral activity against Vaccinia virus infected in human HEL cells assessed as reduction in virus-induced cytopathic effect incubated for 3 to 6 days by light microscopic analysis; assay type: functional, organism-based; details: Orthopoxvirus vaccinia
[1] = Cytotoxicity against cat CRFK cells assessed as reduction in cell viability incubated for 3 to 6 days by MTS assay; assay type: cell-based, Felis catus; details: crfk, time 3-6 day
Procedure, shortened: (§2)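 CRFK or MT4 cells were exposed to serial compound dilutions alongside the antiviral assays for 3–6 days at 37 °C.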

[2] = system: Mammalian orthoreovirus 1; experiment: Antiviral activity against Mammalian orthoreovirus 1 infected in African green monkey Vero cells assessed as reduction in virus-induced cytopathic effect incubated for 3 to 6 days by light microscopic analysis; assay type: functional, organism-based; details: Mammalian orthoreovirus 1, Vero
[3] = system: Vesicular stomatitis virus; experiment: Antiviral activity against Vesicular stomatitis virus infected in human HeLa cells assessed as reduction in virus-induced cytopathic effect incubated for 3 to 6 days by light microscopic analysis; assay type: functional, organism-based
Procedure, shortened: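 CPE reduction assay: virus and serial compound dilutions added together to subconfluent HeLa (vesicular stomatitis, Coxsackie B4, respiratory syncytial) or Vero (Coxsackie B4, Sindbis, Punta Toro) cultures. Incubated 3–6 days at 37 °C. Mean ± SEM of three independent tests.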

Human alphaherpesvirus 2 = experiment: Antiviral activity against Herpes simplex virus 2 infected in human HEL cells assessed as reduction in virus-induced cytopathic effect incubated for 3 to 6 days by light microscopic analysis; assay type: functional, cell-based; details: Human alphaherpesvirus 2, HEL
[4] = system: Respiratory syncytial virus; experiment: Antiviral activity against Respiratory syncytial virus infected in human HeLa cells assessed as reduction in virus-induced cytopathic effect incubated for 3 to 6 days by light microscopic analysis; assay type: functional, organism-based; procedure, shortened: as §1
[5] = Cytotoxicity against human HeLa cells assessed as changes in cell morphology incubated for 3 to 6 days by light microscopic analysis; assay type: cell-based; details: time 3-6 day
Procedure, shortened: (§3)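 Uninfected subconfluent cells (Vero or HeLa, as named) exposed to serial compound dilutions in parallel with the CPE assays, 37 °C, 3–6 days. Cell morphology examined by light microscopy; MCC = minimal concentration causing microscopically detectable changes in morphology.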

[6] = Cytotoxicity against African green monkey Vero cells assessed as changes in cell morphology incubated for 3 to 6 days by light microscopy; assay type: cell-based; details: chlorocebus sabaeus, time 3-6 day; procedure, shortened: as §3
Influenza B virus = experiment: Antiviral activity against influenza B virus infected in dog MDCK cells assessed as reduction in virus-induced cytopathic effect incubated for 3 to 6 days by light microscopic analysis; assay type: functional, organism-based
Procedure, shortened: (§4)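 MDCK cells, subconfluent, received influenza A or B virus together with serial compound dilutions. Incubated 3–6 days at 35 °C.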

Human alphaherpesvirus 1 = experiment: Antiviral activity against Herpes simplex virus 1 infected in human HEL cells assessed as reduction in virus-induced cytopathic effect incubated for 3 to 6 days by light microscopic analysis; assay type: functional, cell-based; details: Human alphaherpesvirus 1, HEL
Feline coronavirus = experiment: Antiviral activity against Feline coronavirus infected in cat CRFK cells assessed as reduction in virus-induced cytopathic effect incubated for 3 to 6 days by light microscopic analysis; assay type: functional, organism-based; details: Alphacoronavirus 1, CRFK
[7] = Cytotoxicity against human HEL cells assessed as changes in cell morphology incubated for 3 to 6 days by light microscopy; assay type: cell-based; details: time 3-6 day
Procedure, shortened: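 Human embryonic lung fibroblasts incubated with serial compound dilutions alongside the antiviral assays, 37 °C, 3–6 days. Morphology inspected by light microscopy; minimal cytotoxic concentration taken as lowest concentration giving minimal morphological change.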

Human respirovirus 3 = experiment: Antiviral activity against Human parainfluenza virus 3 infected in African green monkey Vero cells assessed as reduction in virus-induced cytopathic effect incubated for 3 to 6 days by light microscopic analysis; assay type: functional, organism-based; details: Human respirovirus 3, Vero
Coxsackievirus B4 [8] = experiment: Antiviral activity against Human coxsackievirus B4 infected in human HeLa cells assessed as reduction in virus-induced cytopathic effect incubated for 3 to 6 days by light microscopic analysis; assay type: functional, organism-based; details: Enterovirus B; procedure, shortened: as §1
Punta Toro virus = experiment: Antiviral activity against Punta Toro virus infected in African green monkey Vero cells assessed as reduction in virus-induced cytopathic effect incubated for 3 to 6 days by light microscopic analysis; assay type: functional, organism-based; procedure, shortened: as §1
[9] = system: Human immunodeficiency virus 2; experiment: Antiviral activity against Human immunodeficiency virus 2 infected in human MT4 cells assessed as reduction in virus-induced cytopathic effect incubated for 3 to 6 days by light microscopic analysis; assay type: functional, organism-based; details: Human immunodeficiency virus 2, MT4
Coxsackievirus B4 [10] = experiment: Antiviral activity against Human coxsackievirus B4 infected in African green monkey Vero cells assessed as reduction in virus-induced cytopathic effect incubated for 3 to 6 days by light microscopic analysis; assay type: functional, organism-based; details: Enterovirus B; procedure, shortened: as §1
Influenza A virus = experiment: Antiviral activity against influenza A virus infected in dog MDCK cells assessed as reduction in virus-induced cytopathic effect incubated for 3 to 6 days by light microscopic analysis; assay type: functional, organism-based; details: for EC50: Influenza A virus, MDCK; procedure, shortened: as §4
[11] = system: Human immunodeficiency virus 1; experiment: Antiviral activity against Human immunodeficiency virus 1 infected in human MT4 cells assessed as reduction in virus-induced cytopathic effect incubated for 3 to 6 days by light microscopic analysis; assay type: functional, organism-based; details: Human immunodeficiency virus 1, MT4
Felid alphaherpesvirus 1 = experiment: Antiviral activity against Feline herpesvirus infected in cat CRFK cells assessed as reduction in virus-induced cytopathic effect incubated for 3 to 6 days by light microscopic analysis; assay type: functional, organism-based; details: Felid alphaherpesvirus 1, CRFK
MT4 = experiment: Cytotoxicity against human MT4 cells assessed as reduction in cell viability incubated for 3 to 6 days by MTS assay; assay type: cell-based; details: time 3-6 day; procedure, shortened: as §2
[12] = Cytotoxicity against dog MDCK cells assessed as changes in cell morphology incubated for 3 to 6 days by light microscopy; assay type: cell-based, Canis lupus familiaris; details: time 3-6 day
[13] = Selectivity index, ratio of MCC for human HeLa cells to EC50 for Human coxsackievirus B4 infected in human HeLa cells; assay type: toxicity, cell-based
Procedure, shortened: (§5)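 HeLa cells infected concurrently with addition of serial compound dilutions, 3–6 days at 37 °C. CPE inhibition scored microscopically for EC50; MCC from minimal alteration of cell morphology by microscopy; index = MCC divided by EC50.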

[14] = Selectivity index, ratio of MCC for African green monkey Vero cells to EC50 for Human coxsackievirus B4 infected in African green monkey Vero cells; assay type: toxicity
[15] = Selectivity index, ratio of MCC for African green monkey Vero cells to EC50 for Sindbis virus infected in African green monkey Vero cells; assay type: toxicity
[16] = Selectivity index, ratio of MCC for human HeLa cells to EC50 for Respiratory syncytial virus infected in human HeLa cells; assay type: toxicity, cell-based; procedure, shortened: as §5

Compound	EC50 (Vaccinia virus) [µg/mL]	CC50 [1] [µg/mL]	EC50 [2] [µg/mL]	EC50 [3] [µg/mL]	EC50 (Human alphaherpesvirus 2) [µg/mL]	EC50 [4] [µg/mL]	MCC [5]	MCC [6]	EC50 (Influenza B virus) [µg/mL]	EC50 (Human alphaherpesvirus 1) [µg/mL]	EC50 (Feline coronavirus) [µg/mL]	MCC [7]	EC50 (Human respirovirus 3) [µg/mL]	EC50 (Coxsackievirus B4 [8]) [µg/mL]	EC50 (Punta Toro virus) [µg/mL]	EC50 [9] [µg/mL]	EC50 (Coxsackievirus B4 [10]) [µg/mL]	EC50 (Influenza A virus) [µg/mL]	EC50 [11] [µg/mL]	EC50 (Felid alphaherpesvirus 1) [µg/mL]	pEC50 [2]	pEC50 [4]	pEC50 (Human respirovirus 3)	pEC50 (Coxsackievirus B4 [8])	pEC50 (Coxsackievirus B4 [10])	other results
O=C(NNC(=S)NCc1ccccc1)c1[nH]c2ccc(F)cc2c1-c1ccccc1	> 100	1.9 (≈ 4.54 µM)	> 100	> 100	> 100	> 100	4 µg/mL	10 µg/mL	> 100	> 100	> 100	> 10 µg/mL	> 100	> 100	> 100	> 100	> 100	> 100	> 100	> 100						EC50 (Sindbis virus): > 100 µg/mL; CC50 (MT4): 11 µg/mL (≈ 26.3 µM)
O=C(NNC(=S)NCCc1ccccc1)c1[nH]c2ccc(F)cc2c1-c1ccccc1	> 100	1.9 (≈ 4.39 µM)	> 100	> 100	> 100	> 100	4 µg/mL	10 µg/mL	> 100	> 100	> 100	10 µg/mL	> 100	> 100	> 100	> 100	> 100	> 100	> 100	> 100						EC50 (Sindbis virus): > 100 µg/mL; MCC [12]: 2 µg/mL; CC50 (MT4): 11 µg/mL (≈ 25.4 µM)
CNC(=S)NNC(=O)c1[nH]c2ccc(F)cc2c1-c1ccccc1	> 100	7.5 (≈ 21.9 µM)	> 100	> 100	> 100	> 100	20 µg/mL	20 µg/mL	> 100	> 100	> 100	20 µg/mL	> 100	2.1	> 100	> 100	1.7	> 100	> 100	> 100						EC50 (Sindbis virus): > 100 µg/mL; selectivity ratio [13]: 9; MCC [12]: 20 µg/mL; selectivity ratio [14]: 12; CC50 (MT4): 18 µg/mL (≈ 52.6 µM)
CCCNC(=S)NNC(=O)c1[nH]c2ccc(F)cc2c1-c1ccccc1	> 100	9.7 (≈ 26.2 µM)	> 100	> 100	> 100	≥ 2.3	20 µg/mL		> 100	> 100	> 100	20 µg/mL	> 100	1.1	> 100	> 100	1.8	> 100	> 100	> 100						EC50 (Sindbis virus): 6.5 µg/mL (≈ 17.5 µM); selectivity ratio [15]: 15; selectivity ratio [16]: ≥ 9; selectivity ratio [13]: 18; MCC [12]: 0.8 µg/mL; selectivity ratio [14]: 56; CC50 (MT4): 11 µg/mL (≈ 29.7 µM)
CCCCNC(=S)NNC(=O)c1[nH]c2ccc(F)cc2c1-c1ccccc1	> 100	1.4 (≈ 3.64 µM)	> 100	> 100	> 100	> 100	4 µg/mL	10 µg/mL	> 100	> 100	> 100	> 10 µg/mL	> 100	> 100	> 100	> 100	> 100	> 100	> 100	> 100						EC50 (Sindbis virus): > 100 µg/mL; MCC [12]: 10 µg/mL; CC50 (MT4): 11 µg/mL (≈ 28.6 µM)
CCNC(=S)NNC(=O)c1[nH]c2ccc(F)cc2c1-c1ccccc1	> 100	2.9 (≈ 8.14 µM)	> 100	> 100	> 100	≥ 4	20 µg/mL	20 µg/mL	> 100	> 100	> 100	20 µg/mL	> 100	0.87	> 100	> 100	0.4	> 100	> 100	> 100						selectivity ratio [15]: 6; selectivity ratio [16]: ≥ 5; selectivity ratio [13]: 23; MCC [12]: 4 µg/mL; selectivity ratio [14]: 50; CC50 (MT4): 14 µg/mL (≈ 39.3 µM)
NC(=O)c1ncn([C@@H]2O[C@H](CO)[C@@H](O)[C@H]2O)n1 [RIBAVIRIN]							> 250 µM	> 250 µM				> 250 µM									< 3.60	4.82	< 3.60	4.21	< 3.60	pEC50 (Influenza A virus; mdck): 5.05
